In ChEMBL document CHEMBL4396890, “Synthesis, Biological Evaluation, Structure-Activity Relationship, and Mechanism of Action Studies of Quinoline-Metronidazole Derivatives Against Experimental Visceral Leishmaniasis” (J Med Chem, 2019):
Calls of active or inactive are those of the source. The rule behind the calls is not given here.

Columns and labels:
Leishmania donovani [1] = assay: Antileishmanial activity against Leishmania donovani MHOM/IN/80/Dd8 promastigotes harboring luciferase reporter gene at 50 uM after 48 hrs by Steady-Glo luminescence assay relative to control; type: functional; conditions: for inhibition at 50 µM: MHOM/IN/80/Dd8, 48 h
Summary of the method: (§1)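 Luciferase-expressing L. donovani Dd8 promastigotes were grown at 24 °C in M199 with 10% heat-inactivated FBS and G418 20 μg/mL. They were treated at varied concentrations for 24 and 48 h, and inhibition was read as relative luminescence units versus untreated control. IC50 was from dose–response; screening values are mean ± SD of at least three experiments in duplicate.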

Leishmania donovani [2] = assay: Antileishmanial activity against Leishmania donovani MHOM/IN/80/Dd8 amastigotes harboring luciferase reporter gene infected in mouse J774 cells at 25 uM after 48 hrs by Steady-Glo luminescence assay relative to control; type: functional; conditions: for inhibition at 25 µM: MHOM/IN/80/Dd8, J774, 48 h
Summary of the method: (§2)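 Infection of J774 macrophages with L. donovani Dd8 promastigotes at a 1:8 cell:parasite ratio. Compounds were diluted 2-fold in RPMI over 3.125–100 μM final and applied for 48 h. Amastigote inhibition was read by luciferase (RLU) or by Giemsa count of amastigotes per 100 macrophages. IC50 was from dose–response; n = 3 independent experiments done in replicate.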

Leishmania donovani [3] = assay: Antileishmanial activity against Leishmania donovani MHOM/IN/80/Dd8 promastigotes harboring luciferase reporter gene at 25 uM after 48 hrs by Steady-Glo luminescence assay relative to control; type: functional; conditions: for inhibition at 25 µM: MHOM/IN/80/Dd8, 48 h; summary of the method: as §1
Leishmania donovani [4] = assay: Antileishmanial activity against Leishmania donovani MHOM/IN/80/Dd8 amastigotes harboring luciferase reporter gene infected in mouse J774 cells at 50 uM after 48 hrs by Steady-Glo luminescence assay relative to control; type: functional; conditions: for inhibition at 50 µM: MHOM/IN/80/Dd8, J774, 48 h; summary of the method: as §2
[5] = Selectivity index, ratio of CC50 for mouse J774 cells to IC50 for antileishmanial activity against Leishmania donovani MHOM/IN/80/Dd8 harboring luciferase reporter gene
[6] = Toxicity in BALB/c mouse infected with Leishmania donovani MHOM/IN/80/Dd8 promastigotes assessed as effect on health at 25 mg/kg, po administered once daily for 5 days measured up to 7 days post dose; type: organism-based; conditions: in vivo
Summary of the method: (§3)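 BALB/c mice (20 ± 2 g) were infected by tail-vein injection of 2 × 10^7 stationary-phase promastigotes. From day 15 they were given miltefosine 25 mg/kg orally, suspended in triple-distilled water, daily for 5 days, and killed at day 7 post-treatment. Survival, health and body weight were monitored; 5 mice per group.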

[7] = Toxicity in BALB/c mouse infected with Leishmania donovani MHOM/IN/80/Dd8 promastigotes assessed as reduction in body weight at 25 mg/kg, po administered once daily for 5 days measured up to 7 days post dose; type: organism-based; conditions: in vivo; summary of the method: as §3
Leishmania donovani [8] = assay: Antileishmanial activity against Leishmania donovani MHOM/IN/80/Dd8 promastigotes infected in BALB/c mouse assessed as reduction in parasite load in spleen at 25 mg/kg, po administered once daily for 5 days measured 7 days post dose by giemsa staining-based assay relative to control; type: functional; set-up: scale not given: the % may be the effect or the level left
Summary of the method: (§4)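 Reference-drug arm of the same infection model (BALB/c mice, 15-day infection, 2 × 10^7 promastigotes iv). Drug was suspended in triple distilled water and given orally at 25 mg/kg/day for 5 days, 5 mice per group. Hepatic and splenic burden was taken at day 7 post-treatment by Giemsa stamp smears, as LDU.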

Leishmania donovani [9] = assay: Antileishmanial activity against Leishmania donovani MHOM/IN/80/Dd8 amastigotes harboring luciferase reporter gene infected in mouse J774 cells after 48 hrs by Steady-Glo luminescence assay; type: functional, organism-based; conditions: MHOM/IN/80/Dd8, J774, 48 h; summary of the method: as §2
Leishmania donovani [10] = assay: Antileishmanial activity against Leishmania donovani MHOM/IN/80/Dd8 promastigotes infected in BALB/c mouse assessed as reduction in parasite load in liver at 25 mg/kg, po administered once daily for 5 days measured 7 days post dose by giemsa staining-based assay relative to control; type: functional; set-up: scale not given: the % may be the effect or the level left; summary of the method: as §4
[11] = Toxicity in BALB/c mouse infected with Leishmania donovani MHOM/IN/80/Dd8 promastigotes assessed as death at 25 mg/kg, po administered once daily for 5 days measured up to 7 days post dose; type: organism-based; conditions: in vivo; summary of the method: as §3
[12] = Selectivity index, ratio of CC50 for […] Vero cells to IC50 for antileishmanial activity against Leishmania donovani MHOM/IN/80/Dd8 harboring luciferase reporter gene; type: toxicity
Summary of the method: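 J774 macrophages and Vero cells were exposed to 12.5–400 μM for 48 h, with viability by MTT. CC50 was derived, and SI was calculated as CC50 divided by anti-amastigote IC50 in each cell type.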

Leishmania donovani [13] = assay: Antileishmanial activity against Leishmania donovani MHOM/IN/80/Dd8 amastigotes harboring luciferase reporter gene infected in mouse J774 cells after 48 hrs by Giemsa staining-based microscopic assay; type: functional, organism-based; conditions: MHOM/IN/80/Dd8, J774, 48 h; summary of the method: as §2
[14] = Toxicity in BALB/c mouse infected with Leishmania donovani MHOM/IN/80/Dd8 promastigotes assessed as effect on health at 50 mg/kg, ip administered once daily for 5 days measured up to 7 days post dose; type: organism-based; conditions: in vivo
Summary of the method: (§5)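 BALB/c mice (20 ± 2 g) were infected by tail-vein injection of 2 × 10^7 stationary-phase promastigotes. At day 15 they received ip doses in 8% DMSO/PBS for 5 consecutive days and were killed at day 7 post-treatment. Survival, general health and body weight were monitored; 5 mice per group.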

Leishmania donovani [15] = assay: Antileishmanial activity against Leishmania donovani MHOM/IN/80/Dd8 promastigotes infected in BALB/c mouse assessed as reduction in parasite load in spleen at 50 mg/kg, ip administered once daily for 5 days measured 7 days post dose by giemsa staining-based assay relative to control; type: functional; set-up: scale not given: the % may be the effect or the level left
Summary of the method: (§6)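 Hamster-passaged strain was transformed to promastigotes. Stationary-phase cells (2 × 10^7 in 0.2 mL PBS) were injected into the tail vein of BALB/c mice. From day 15 post-infection, mice received compound ip in 8% DMSO in PBS for 5 consecutive days, 5 mice per group. Mice were killed day 7 post-treatment. Liver and spleen burden was read from Giemsa-stained stamp smears as LDU.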

[16] = Toxicity in BALB/c mouse infected with Leishmania donovani MHOM/IN/80/Dd8 promastigotes assessed as effect on health at 12.5 to 200 mg/kg, ip administered once daily for 5 days measured up to 7 days post dose; type: organism-based; conditions: in vivo; summary of the method: as §5
[17] = Toxicity in BALB/c mouse infected with Leishmania donovani MHOM/IN/80/Dd8 promastigotes assessed as death at 50 mg/kg, ip administered once daily for 5 days measured up to 7 days post dose; type: organism-based; conditions: in vivo; summary of the method: as §5
[18] = Toxicity in BALB/c mouse infected with Leishmania donovani MHOM/IN/80/Dd8 promastigotes assessed as reduction in body weight at 50 mg/kg, ip administered once daily for 5 days measured up to 7 days post dose; type: organism-based; conditions: in vivo; summary of the method: as §5
[19] = Toxicity in BALB/c mouse infected with Leishmania donovani MHOM/IN/80/Dd8 promastigotes assessed as reduction in body weight at 12.5 to 200 mg/kg, ip administered once daily for 5 days measured up to 7 days post dose; type: organism-based; conditions: in vivo; summary of the method: as §5
Leishmania donovani [20] = assay: Antileishmanial activity against Leishmania donovani MHOM/IN/80/Dd8 promastigotes infected in BALB/c mouse assessed as reduction in parasite load in liver at 50 mg/kg, ip administered once daily for 5 days measured 7 days post dose by giemsa staining-based assay relative to control; type: functional; set-up: scale not given: the % may be the effect or the level left; summary of the method: as §6
[21] = Toxicity in BALB/c mouse infected with Leishmania donovani MHOM/IN/80/Dd8 promastigotes assessed as death at 12.5 to 200 mg/kg, ip administered once daily for 5 days measured up to 7 days post dose; type: organism-based; conditions: in vivo; summary of the method: as §5
Leishmania donovani [22] = assay: Induction of mitochondrial potential loss in Leishmania donovani MHOM/IN/80/Dd8 promastigotes assessed as shift in red to green fluorescence at 50 uM by JC1 dye-based flow cytometry (reference value: 7.37%); type: functional

| SMILES | inhibition at 50 µM (Leishmania donovani [4]) [%] | inhibition at 50 µM (Leishmania donovani [1]) [%] | inhibition at 25 µM (Leishmania donovani [2]) [%] | inhibition at 25 µM (Leishmania donovani [3]) [%] | further results |
| --- | --- | --- | --- | --- | --- |
| Cc1ncc([N+](=O)[O-])n1CCOc1cccc(-c2cc(-c3ccccc3)c3cc([N+](=O)[O-])ccc3n2)c1 | 10.4 |  |  |  | inhibition (Leishmania donovani [1]): inactive; inhibition (Leishmania donovani [2]): inactive; inhibition (Leishmania donovani [3]): inactive |
| CCCCCCCCCCCCCCCCOP(=O)([O-])OCC[N+](C)(C)C [MILTEFOSINE] | 99.2 | 99.5 | 98.3 | 97.2 | selectivity ratio [5]: 5.8; Activity [6]: Non-Toxic; Activity [7]: Non-Toxic; Activity (Leishmania donovani [8]): >98%; IC50 (Leishmania donovani [9]): 9.59 µM; Activity (Leishmania donovani [10]): >98%; Activity [11]: Non-Toxic; selectivity ratio [12]: 5.3; IC50 (Leishmania donovani [13]): 9.59 µM |
| Cc1ncc([N+](=O)[O-])n1CCOc1cccc(-c2cc(-c3ccccc3)c3cc(Br)ccc3n2)c1 | 65.3 | 60.8 | 29.5 | 30.2 |  |
| Cc1ncc([N+](=O)[O-])n1CCOc1ccc(-c2cc(-c3ccccc3)c3ccc(Br)cc3n2)cc1 | 60.3 | 63.9 | 33.8 | 41.3 |  |
| c1ccc2ncccc2c1 [QUINOLINE] | 83.6 | 80.2 | 64.5 | 42.4 | Activity [14]: Non-Toxic; Activity [6]: Non-Toxic; Activity (Leishmania donovani [15]): 55.2%; Activity [16]: Non-Toxic; Activity [7]: Non-Toxic; Activity [17]: Non-Toxic; Activity [18]: Non-Toxic; Activity [19]: Non-Toxic; Activity (Leishmania donovani [20]): 58.2%; Activity [11]: Non-Toxic; Activity [21]: Non-Toxic |
| N#CC(C#N)=NNc1cccc(Cl)c1 [CARBONYL CYANIDE M-CHLOROPHENYLHYDRAZONE] |  |  |  |  | Activity (Leishmania donovani [22]): 95.49% |
| Cc1ncc([N+](=O)[O-])n1CCOc1cccc(-c2cc(-c3ccccc3Cl)c3cc(Cl)ccc3n2)c1 |  | 26 |  | 12.3 | inhibition (Leishmania donovani [2]): inactive; inhibition (Leishmania donovani [4]): inactive |
| Cc1ncc([N+](=O)[O-])n1CCOc1ccc(-c2cc(-c3ccccc3)c3ccccc3n2)cc1 | 67.7 | 93.2 | 45.3 | 78.2 |  |
| Cc1ncc([N+](=O)[O-])n1CCOc1cccc(-c2cc(-c3ccccc3)c3ccccc3n2)c1 | 66.4 | 63 | 31.2 | 43 |  |
| Cc1ncc([N+](=O)[O-])n1CCOc1ccc(-c2cc(-c3ccccc3)c3cc(Cl)ccc3n2)cc1 | 64.4 | 65.8 | 34.2 | 45.3 |  |
| Cc1ncc([N+](=O)[O-])n1CCOc1cccc(-c2cc(-c3ccccc3)c3cc(Cl)ccc3n2)c1 | 59.2 | 58.2 | 38.2 | 41.2 |  |
| Cc1ncc([N+](=O)[O-])n1CCO [METRONIDAZOLE] | 68.1 | 62.2 | 31.2 | 41.3 | Activity [14]: Non-Toxic; Activity [6]: Non-Toxic; Activity (Leishmania donovani [15]): 36.6%; Activity [16]: Non-Toxic; Activity [7]: Non-Toxic; Activity [17]: Non-Toxic; Activity [18]: Non-Toxic; Activity [19]: Non-Toxic; Activity (Leishmania donovani [20]): 40.8%; Activity [11]: Non-Toxic; Activity [21]: Non-Toxic |
| Cc1ncc([N+](=O)[O-])n1CCOc1ccc(-c2cc(-c3ccccc3F)c3cc(Cl)ccc3n2)cc1 | 63.6 | 59.1 | 23.4 | 34.4 |  |
| Cc1ncc([N+](=O)[O-])n1CCOc1ccc(-c2cc(-c3ccccc3Cl)c3cc(Cl)ccc3n2)cc1 | 27.2 | 61.7 | 12.1 | 38.2 |  |
| Cc1ncc([N+](=O)[O-])n1CCOc1cccc(-c2cc(-c3ccccc3F)c3cc(Cl)ccc3n2)c1 | 12.1 |  |  |  | inhibition (Leishmania donovani [1]): inactive; inhibition (Leishmania donovani [2]): inactive; inhibition (Leishmania donovani [3]): inactive |
